ChEMBL document CHEMBL1158601, “Discovery of a novel series of CXCR3 antagonists” (Bioorg Med Chem Lett, 2010)
In brackets after ≈: the same amount, converted by molar mass. Activity calls are given as the source filed them. No cut-off for these calls is given here.

What was measured:
[1] = Aqueous solubility at pH 7.4; format: physicochemical; conditions: buffer
Outline: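 Aqueous solubility measured at pH 7.4.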

[2] = Intrinsic clearance in human liver microsomes assessed per mg of protein; format: ADME, Microsome
Outline: (§1)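 Intrinsic clearance from stability in human and rat liver microsomes, expressed as µL/min/mg protein.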

[3] = target: T1, C-X-C chemokine receptor type 5 (Homo sapiens) (UniProt P32302); assay: Antagonist activity at human CXCR5 expressed in mouse L1.2 cells assessed as inhibition of CXCL13-induced chemotaxis up to 10 uM after 4 hrs; format: functional, cell-based
T1 sequence (whole entry): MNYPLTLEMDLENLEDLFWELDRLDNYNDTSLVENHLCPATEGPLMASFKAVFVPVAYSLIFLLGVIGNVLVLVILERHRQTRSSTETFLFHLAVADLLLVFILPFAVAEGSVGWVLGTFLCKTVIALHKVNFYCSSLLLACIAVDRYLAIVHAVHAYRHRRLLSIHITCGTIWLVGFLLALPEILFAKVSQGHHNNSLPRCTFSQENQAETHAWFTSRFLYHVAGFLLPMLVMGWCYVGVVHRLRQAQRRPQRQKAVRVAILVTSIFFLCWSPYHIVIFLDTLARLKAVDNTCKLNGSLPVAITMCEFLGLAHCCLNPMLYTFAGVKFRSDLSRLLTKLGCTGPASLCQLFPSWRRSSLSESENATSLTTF
Outline: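 Counter-screen chemotaxis: CXCR5-overexpressing L1.2 cells stimulated with CXCL13, test compounds up to 10 µM.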

[4] = Intrinsic clearance in rat liver microsomes assessed per mg of protein; format: ADME, Microsome; outline: as §1
[5] = target: T2, C-X-C chemokine receptor type 3 (Homo sapiens, UniProt P49682); assay: Displacement of labeled IP10 from CXCR3
T2 sequence (P49682 whole entry): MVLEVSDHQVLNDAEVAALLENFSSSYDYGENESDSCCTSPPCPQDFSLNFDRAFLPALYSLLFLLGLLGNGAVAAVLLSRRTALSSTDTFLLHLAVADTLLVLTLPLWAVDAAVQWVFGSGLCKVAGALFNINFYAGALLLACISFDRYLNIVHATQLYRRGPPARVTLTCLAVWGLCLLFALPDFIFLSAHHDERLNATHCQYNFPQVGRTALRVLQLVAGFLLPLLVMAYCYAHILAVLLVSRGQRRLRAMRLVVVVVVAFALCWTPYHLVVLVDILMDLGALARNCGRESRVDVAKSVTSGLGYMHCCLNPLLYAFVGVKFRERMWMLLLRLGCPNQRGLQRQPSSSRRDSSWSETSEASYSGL

[6] = Apparent permeability across human Caco-2 cells; format: ADME, cell-based
[7] = target: T2, C-X-C chemokine receptor type 3; assay: Displacement of labeled ITAC from CXCR3
[8] = target: T3, C-X-C chemokine receptor type 3 (Homo sapiens) (UniProt P49682); assay: Antagonist activity at CXCR3 assessed as inhibition of IP10-induced GTPgammaS binding; format: functional
T3 sequence (whole entry): T2 sequence (P49682 whole entry)

[9] = target: T3, C-X-C chemokine receptor type 3 (Homo sapiens); assay: Antagonist activity at CXCR3 assessed as inhibition of ITAC-induced GTPgammaS binding; format: functional
[10] = target: T3, C-X-C chemokine receptor type 3 (Homo sapiens); assay: Antagonist activity at human CXCR3 expressed in mouse L1.2 cells assessed as inhibition of ITAC-induced chemotaxis after 4 hrs; format: functional, cell-based
[11] = Lipophilicity, log P of the compound; format: physicochemical; conditions: octanol/water
[12] = Nephelometric kinetic solubility in PBS; format: physicochemical
[13] = Chemical stability at pH 1; format: physicochemical; conditions: buffer
[14] = Bioavailability in mouse at 10 mg/kg, po; format: ADME, organism-based; conditions: in vivo
[15] = Half life in mouse at 10 mg/kg, po; format: ADME, organism-based; parameters: dose 10 mg/kg, route oral; conditions: in vivo
[16] = system: Mus musculus; assay: Clearance in mouse assessed as liver blood flow at 0.2 mg/kg, iv; format: ADME, organism-based; parameters: dose 0.2 mg/kg, route intravenous; conditions: in vivo
[17] = Intrinsic clearance in mouse liver microsomes assessed per mg of protein; format: ADME, Microsome
[18] = Clearance in mouse at 0.2 mg/kg, iv; format: ADME, organism-based; parameters: dose 0.2 mg/kg, route intravenous; conditions: in vivo
[19] = Volume of distribution at steady state in mouse at 0.2 mg/kg, iv; format: ADME, organism-based; parameters: dose 0.2 mg/kg, route intravenous; conditions: in vivo, read-out: Vdss

Row | SMILES | solubility [1] [µM] | Activity [3] | microsomal CLint [4] [µL/min/mg] | further results
1 | O=S(=O)(c1ccc(Cl)cc1)N(Cc1ccc(Cl)cc1)Cc1ccc(-c2nnn[nH]2)cc1 | > 100 | inactive |  | 
2 | N#Cc1ccc(S(=O)(=O)N(Cc2ccc(C(=O)O)c(F)c2)Cc2ccccn2)cc1 |  | inactive |  | 
3 | O=S(=O)(c1ccc(Cl)cc1)N(Cc1ccc(-c2nnn[nH]2)c(F)c1)Cc1ccccc1F | > 100 | inactive | 71 | microsomal CLint [2]: < 10 µL/min/mg
4 | COc1cccc(CN(Cc2ccc(-c3nnn[nH]3)cc2)S(=O)(=O)c2ccc(Cl)cc2)c1 | > 100 | inactive |  | 
5 | O=S(=O)(c1ccc(Cl)cc1)N(Cc1ccc(-c2nnc(O)o2)cc1)Cc1ccccn1 |  | inactive |  | 
6 | N#Cc1ccc(S(=O)(=O)N(Cc2ccc(-c3nnn[nH]3)cc2)Cc2ccccc2F)cc1 | > 100 | inactive | 67 | 
7 | O=C(O)c1ccc(CN(Cc2ccccn2)S(=O)(=O)c2ccc(Cl)cc2)cc1F |  | inactive |  | 
8 | O=S(=O)(c1ccc(Cl)cc1)N(Cc1ccc(-c2nnn[nH]2)cc1)Cc1ccccc1F | > 100 | inactive |  | 
9 | COc1ccc(CN(Cc2ccc(-c3nnn[nH]3)cc2)S(=O)(=O)c2ccc(Cl)cc2)cc1 | > 100 | inactive |  | 
10 | CCOc1ccc(S(=O)(=O)N(Cc2ccc(-c3nnn[nH]3)cc2)Cc2ccccn2)cc1 | > 100 | inactive |  | 
11 | O=S(=O)(c1ccc(Cl)cc1)N(Cc1ccc(-c2nnn[nH]2)c(F)c1)Cc1ccccn1 | > 100 | inactive |  | 
12 | CC(C)(C)c1nc(CCN(Cc2ccc(-c3nnn[nH]3)cc2)S(=O)(=O)c2ccc(Cl)cc2)no1 | > 100 | inactive |  | 
13 | O=C(O)c1ccc(CN(Cc2ccccc2F)S(=O)(=O)c2ccc(Cl)cc2)cc1F |  | inactive | < 10 | 
14 | O=S(=O)(c1ccc(Cl)cc1)N(Cc1ccc(F)cc1)Cc1ccc(-c2nnn[nH]2)cc1 | > 100 | inactive |  | 
15 | O=S(=O)(c1ccc(Cl)cc1)N(Cc1ccc(-c2nnn[nH]2)cc1)Cc1ccccn1 | > 100 | inactive | 25 | microsomal CLint [2]: < 10 µL/min/mg
16 | O=S(=O)(c1ccc(Cl)cc1)N(CCc1cc2ccccc2cn1)Cc1ccc(-c2nnn[nH]2)cc1 | > 100 | inactive |  | 
17 | O=S(=O)(c1ccc(Cl)cc1)N(Cc1ccc(-c2nnn[nH]2)cc1)Cc1cccc(Cl)c1 | > 100 | inactive |  | 
18 | N#Cc1ccc(S(=O)(=O)N(Cc2ccc(-c3nnn[nH]3)c(F)c2)Cc2ccccc2F)cc1 | > 100 | inactive |  | bioavailability [14]: 83%; half-life [15]: 1 h; Fraction of Liver Blood Flow [16]: 30%; microsomal CLint [17]: 17 µL/min/mg; clearance [18]: 28.3 mL/min/kg; Vd [19]: 1 L/kg
19 | N#Cc1ccc(S(=O)(=O)N(Cc2ccc(-c3nnn[nH]3)cc2)Cc2ccccn2)cc1 | > 100 | inactive |  | 

More lines, main results first:

Row | solubility [1] [µM] | Activity [3] | microsomal CLint [4] [µL/min/mg] | SMILES | further results
20 | < 10 | inactive | 1700 | O=C(NC[C@@H]1CCCO1)c1ccc(CN(Cc2ccccc2)S(=O)(=O)c2ccc(Cl)cc2)cc1 | microsomal CLint [2]: 490 µL/min/mg
21 | < 10 | inactive |  | N#Cc1ccc(S(=O)(=O)N(Cc2ccc(C(=O)NCC3CC3)cc2)Cc2ccccn2)cc1 | 
22 | < 10 | inactive |  | COc1ccc(S(=O)(=O)N(Cc2ccc(C(=O)NCC3CC3)cc2)Cc2cccnc2)cc1 | 
23 | < 10 | inactive |  | COc1ccc(S(=O)(=O)N(Cc2ccccc2)Cc2ccc(C(=O)NCc3ccccc3)cc2)cc1 | 
24 | < 10 | inactive |  | O=C(NCCc1cccc([N+](=O)[O-])c1)c1ccc(CN(Cc2ccccc2)S(=O)(=O)c2ccc(Cl)cc2)cc1 | 
25 | < 10 | inactive |  | O=C(NCC1CC1)c1ccc(CN(Cc2ccccc2)S(=O)(=O)c2ccc(OC(F)(F)F)cc2)cc1 | 
26 | < 10 | inactive | 507 | O=C(NC1(c2ccccc2)CC1)c1ccc(CN(Cc2ccccc2)S(=O)(=O)c2ccc(Cl)cc2)cc1 | microsomal CLint [2]: 211 µL/min/mg
27 |  | inactive |  | COc1ccc(S(=O)(=O)N(Cc2ccccc2)Cc2ccc(C(=O)O)cc2)cc1 | 
28 | < 10 | inactive |  | O=C(NCc1cccc(Cl)c1)c1ccc(CN(Cc2ccccc2)S(=O)(=O)c2ccc(Cl)cc2)cc1 | 
29 |  | inactive | 20 | O=C(O)c1ccc(CN(Cc2ccccc2)S(=O)(=O)c2ccc(Cl)cc2)cc1 | microsomal CLint [2]: < 10 µL/min/mg
30 | < 10 | inactive |  | O=C(NCC1CC1)c1ccc(CN(Cc2cccc(Cl)c2)S(=O)(=O)c2ccc(Cl)cc2)cc1 | 
31 | < 10 | inactive | 474 | N#Cc1ccc(S(=O)(=O)N(Cc2ccc(C(=O)NC3(c4ccccc4)CC3)cc2)Cc2ccccn2)cc1 | microsomal CLint [2]: 435 µL/min/mg
32 |  |  | 219 | CC(=O)Nc1cccc(/C(C)=N\NC(=O)c2ccc(CN(Cc3ccccc3)S(=O)(=O)c3ccc(Cl)cc3)cc2)c1 | Ki [5]: 348 nM; Papp [6]: 0.1 ×10⁻⁶ cm/s; Ki [7]: 211 nM; Activity [8]: 99 nM; Activity [9]: 128 nM; Activity [10]: 1810 nM; microsomal CLint [2]: 92 µL/min/mg; logP [11]: 4.8; solubility kinetic [12]: 11.9 µM (≈ 7.01 µg/mL); Stability [13]: Unstable
33 | < 10 | inactive | 1190 | O=C(NCc1cccc(Cl)c1)c1ccc(CN(Cc2ccccn2)S(=O)(=O)c2ccc(Cl)cc2)cc1 | microsomal CLint [2]: 583 µL/min/mg
34 | < 10 | inactive |  | CCOc1ccc(S(=O)(=O)N(Cc2ccccc2)Cc2ccc(C(=O)NCC3CC3)cc2)cc1 | 
35 | < 10 | inactive | 1260 | O=C(NC1(c2ccccc2)CC1)c1ccc(CN(Cc2ccccn2)S(=O)(=O)c2ccc(Cl)cc2)cc1 | microsomal CLint [2]: 257 µL/min/mg
36 | < 10 | inactive | 538 | O=C(NCC1CC1)c1ccc(CN(Cc2ccccn2)S(=O)(=O)c2ccc(Cl)cc2)cc1 | microsomal CLint [2]: 265 µL/min/mg
37 | < 10 | inactive |  | O=C(NCc1cccs1)c1ccc(CN(Cc2ccccc2)S(=O)(=O)c2ccc(Cl)cc2)cc1 | 
38 | < 10 | inactive |  | COc1ccc(S(=O)(=O)N(Cc2ccccc2)Cc2ccc(C(=O)NCC3CC3)cc2)cc1 | 
39 | < 10 | inactive |  | O=C(NCC1CC1)c1ccc(CN(Cc2ccccc2)S(=O)(=O)c2ccc(Cl)cc2)cc1 | 
40 | < 10 | inactive |  | O=C(NCC1CC1)c1ccc(CN(Cc2ccccc2F)S(=O)(=O)c2ccc(Cl)cc2)cc1 | 
